# The source made the active and inactive calls. The calls are words filed in the database; no cut-off is given here.
# What was measured:
# [1] = tested on: Plasma; experiment: Anticoagulant activity in pooled human plasma assessed as prolongation of activated partial thromboplastin time incubated for 4 mins by coagulometer analysis; format: functional, cell-free
# Method in brief: (§1)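 Pooled normal citrated human plasma (90 μL) mixed with 10 μL compound and 100 μL prewarmed ellagic acid APTT reagent, incubated 4 min at 37 °C, then recalcified with 100 μL prewarmed 25 mM CaCl2. Clot time read on a fibrometer (one-stage recalcification). Water blank gave the baseline. Concentration doubling APTT came from a quadratic trend-line fit.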
# [2] = tested on: HT-29; experiment: Anticancer activity against human HT-29 cells assessed as inhibition of CXCR4+ expression level; format: functional, cell-based
# [3] = tested on: HT-29; experiment: Anticancer activity against human HT-29 cells assessed as inhibition of LGR5 expression level; format: functional, cell-based
# [4] = tested on: Plasma; experiment: Anticoagulant activity in pooled human plasma assessed as prolongation of activated partial thromboplastin time at 900 uM incubated for 4 mins by coagulometer analysis; format: functional; method in brief: as §1
# [5] = tested on: HT-29; experiment: Anticancer activity against human HT-29 cells assessed as inhibition of CD133+ expression level; format: functional, cell-based
# [6] = Cytotoxicity against human HT-29 cells assessed as inhibition of spheroid growth; conditions: HT-29 cell spheroids
# [7] = tested on: HT-29; experiment: Antitumor activity against human HT-29 cells xenografted in NCR nude mouse assessed as reduction in tumor growth at 100 mg/kg, ip administered 3 times a week for 3 weeks; format: functional, organism-based
# [8] = tested on: HT-29; experiment: Cytotoxicity against human HT-29 cells assessed as reduction in cell viability incubated for 60 to 72 hrs by MTT assay; format: toxicity, cell-based; conditions: time 60-72 hrs
# Method in brief: (§2)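 HT-29 monolayer cells were seeded at about 2.5 × 10^3 per well in DMEM:F12 with 10% FBS and incubated overnight at 37 °C, 5% CO2. Compound was added for 60–72 h. MTT (5 mg/mL in PBS) was added for 2–3 h, crystals were dissolved in DMSO and absorbance read at 590 nm. Results are percent of vehicle control, at least three replicates.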
# [9] = tested on: HT-29; experiment: Anticancer activity against human HT-29 cells assessed as inhibition of DCAMLK1 expression level; format: functional, cell-based
# [10] = tested on: HT-29; experiment: Antitumor activity against human HT-29 cells xenografted in NCR nude mouse assessed as decrease in DCAMKL1 expression at 100 mg/kg, ip administered 3 times a week for 4.6 weeks by Western blot analysis; format: functional, organism-based
# Method in brief: (§3)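 Mice were randomized to 100 mg/kg IP three times/week for 4.6 weeks (14 doses). Tumors (n = 2/group) were dissociated and analysed by Western blot for LGR5, DCAMLK1 and BMI-1, and by flow cytometry for CD133+/CXCR4+ cells.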
# [11] = tested on: HT-29; experiment: Cytotoxicity against human HT-29 cells assessed as reduction in cell viability at 400 uM incubated for 60 to 72 hrs by MTT assay; format: toxicity, cell-based; conditions: ht-29, 400 µM, time 60-72 hrs; method in brief: as §2
# [12] = tested on: HT-29; experiment: Antitumor activity against human HT-29 cells xenografted in NCR nude mouse assessed as decrease in BMI-1 expression at 100 mg/kg, ip administered 3 times a week for 4.6 weeks by Western blot analysis; format: functional, organism-based; method in brief: as §3
# [13] = tested on: HT-29; experiment: Antitumor activity against human HT-29 cells xenografted in NCR nude mouse assessed as decrease in LGR5 expression at 100 mg/kg, ip administered 3 times a week for 4.6 weeks by Western blot analysis; format: functional, organism-based; method in brief: as §3
# [14] = tested on: Plasma; experiment: Anticoagulant activity in human plasma assessed as prolongation of activated partial thromboplastin time by measuring concentration required to double APTT incubated for 4 mins by coagulometer analysis; format: functional, cell-free; method in brief: as §1
# [15] = tested on: HT-29; experiment: Antitumor activity against human HT-29 cells xenografted in NCR nude mouse assessed as spheroid formation at 25 mg/kg, ip administered for 3 weeks in presence of oxaliplatin; format: functional, organism-based
# Method in brief: (§4)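 HT-29 cells (1×10^6 bulk, or 1×10^5 FACS-sorted CD133+/CXCR4+) injected subcutaneously into NCr nude mice. Once tumors were palpable (>50 mm3), 5-fluorouracil 25 mg/kg plus oxaliplatin 2 mg/kg given IP weekly for 3 weeks, then mice randomized for further treatment. Tumor volume by Vernier caliper three times weekly. Ex vivo xenograft cells were digested with collagenase IV and assessed for 1°–4° spheroids (50–150 μm) and for Dual Hi/LGR5+ cells by flow cytometry.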
# [16] = tested on: HT-29; experiment: Antitumor activity against human HT-29 cells xenografted in NCR nude mouse assessed as increase in number of spheroids at 25 mg/kg, ip administered for 3 weeks in presence of oxaliplatin; format: functional, organism-based; method in brief: as §4
# [17] = tested on: HT-29; experiment: Antitumor activity against human HT-29 cells xenografted in NCR nude mouse assessed as reduction in tumor volume at 25 mg/kg, ip administered for 3 weeks in presence of oxaliplatin by vernier caliper method; format: functional, organism-based; method in brief: as §4
# [18] = tested on: HT-29; experiment: Antitumor activity against human HT-29 cells xenografted in NCR nude mouse assessed as increase in proportion of CSC at 25 mg/kg, ip administered for 3 weeks in presence of oxaliplatin by flow cytometry analysis (reference value: 11.37 %); format: functional; method in brief: as §4
smiles,measurement,setting,value
O=c1c(OS(=O)(=O)[O-])c(-c2ccc(OS(=O)(=O)[O-])c(OS(=O)(=O)[O-])c2)oc2cc(OS(=O)(=O)[O-])cc(OCCCOc3cc(OS(=O)(=O)[O-])cc4oc(-c5ccc(OS(=O)(=O)[O-])c(OS(=O)(=O)[O-])c5)c(OS(=O)(=O)[O-])c(=O)c34)c12.[Na+].[Na+].[Na+].[Na+].[Na+].[Na+].[Na+].[Na+],Activity,[1],Dose-Dependent Effect
same,Activity,[2],Active
same,Activity,[3],Active
same,APTT,[4],68 s
same,Activity,[5],Active
same,IC50,[6],29.6 µM
same,Activity,[7],Active
same,Activity,[8],Non-Toxic
same,Activity,[9],Active
CC(C)CCC[C@@H](C)[C@H]1CC[C@H]2[C@@H]3CC=C4C[C@@H](OCCCCCOc5cc(-c6oc7cc(OS(=O)(=O)[O-])cc(OCCCOc8cc(OS(=O)(=O)[O-])cc9oc(-c%10ccc(OS(=O)(=O)[O-])c(OS(=O)(=O)[O-])c%10)c(OS(=O)(=O)[O-])c(=O)c89)c7c(=O)c6OS(=O)(=O)[O-])ccc5OS(=O)(=O)[O-])CC[C@]4(C)[C@H]3CC[C@]12C.[Na+].[Na+].[Na+].[Na+].[Na+].[Na+].[Na+],Activity,[10],Active
same,Activity,[1],Dose-Dependent Effect
same,Activity,[11],Toxic
same,Activity,[12],Active
same,Activity,[13],Active
same,IC50,[6],11.5 µM
same,Activity,[14],Active
O=c1[nH]cc(F)c(=O)[nH]1 [FLUOROURACIL],Activity,[15],Active
same,Activity,[16],Active
same,Activity,[17],Active
same,Activity,[18],26.4%
O=c1cc(-c2ccc(OS(=O)(=O)[O-])cc2)oc2cc(OS(=O)(=O)[O-])cc(OCC3CCC(COc4cc(OS(=O)(=O)[O-])cc5oc(-c6ccc(OS(=O)(=O)[O-])cc6)cc(=O)c45)CC3)c12.[Na+].[Na+].[Na+].[Na+] (configuration not stated),IC50,[6],46 µM
same,Activity,[8],Non-Toxic

# Source: ChEMBL document CHEMBL5316316, “Designing Synthetic, Sulfated Glycosaminoglycan Mimetics That Are Orally Bioavailable and Exhibiting In Vivo Anticancer Activity” (J Med Chem, 2023)
